Assay results taken from ChEMBL document CHEMBL1146206, “Synthesis, cytotoxicity, and antiviral activities of new neolignans related to honokiol and magnolol” (Bioorg Med Chem Lett, 2007).
Activity calls are given as the source filed them. The rule behind the calls is not given here.

Legend:
SVR [1] = experiment: Antiproliferative activity against mouse SVR cells at 10 ug/mL after 72 hrs; assay type: functional
Method in brief: (§1)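 Immortalized endothelial SVR cells were seeded at 10^4 per well in 24-well dishes. The next day, the medium was replaced with fresh medium containing compound or controls. Cells were incubated for 72 h at 37 °C. Cell number was counted in triplicate with a Coulter counter, and results were expressed as percent inhibition of proliferation.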

SVR [2] = experiment: Antiproliferative activity against mouse SVR cells at 15 ug/mL after 72 hrs; assay type: functional; method in brief: as §1
[3] = test system: Human immunodeficiency virus 1; experiment: Antiviral activity against HIV1 in human PBM cells; assay type: functional, organism-based; conditions: Human immunodeficiency virus 1, PBMC
[4] = Cytotoxicity against human PBM cells; assay type: cell-based; conditions: PBMC
CCRF-CEM = experiment: Cytotoxicity against human CEM cells; assay type: cell-based
Vero = experiment: Cytotoxicity against Vero cells; assay type: cell-based; conditions: Chlorocebus sabaeus
SVR [5] = experiment: Inhibition of tumor growth in SVR cells bearing mouse up to 100 mg/kg, ip after 30 days; assay type: functional, organism-based; set-up: dose 100 mg/kg
Method in brief: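 Nude male mice, 6 weeks old, were inoculated in the flank with SVR cells. Once tumors were visible, about 1 week after inoculation, mice received 3 mg/day intraperitoneally or vehicle control. Treatment ran up to 100 mg/kg for 30 days. Tumor growth and toxicity were compared against vehicle-treated mice.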

Compound	inhibition at 10 µg/mL (SVR [1]) [%]	inhibition at 15 µg/mL (SVR [2]) [%]	EC50 [3] [µM]	EC90 [3] [µM]	IC50 [4] [µM]	IC50 (CCRF-CEM) [µM]	IC50 (Vero) [µM]	Activity (SVR [5])
C=CCc1cc(C(=C(Cl)Cl)c2ccc(O)c(CC=C)c2)ccc1O	54	76	14.3	48.8	43.6	17.1	12.1	–
C=CCc1cc(-c2ncc(O)cn2)ccc1O	4.4	10	> 100	> 100	31.9	> 100	> 100	–
C=CCc1cc(Cc2ccc(O)c(CC=C)c2)ccc1O	75	74	13.6	35.1	33.7	15.1	1.9	–
C=CCc1cc(C2(c3ccc(O)c(CC=C)c3)CCCCC2)ccc1O	63	79	36.5	67.2	55.4	11	12.5	–
C=CCc1cc(-c2cccc(CC=C)c2O)ccc1O	74	81	23.4	81	36.7	17.9	11.4	–
C=CCc1cc(C(C)(C)c2ccc(O)c(CC=C)c2)ccc1O	33	57	4.1	47.3	> 100	5.8	13	–
C=CCc1cc(/C(CC)=C(\CC)c2ccc(O)c(CC=C)c2)ccc1O	68	89	9.5	30.9	> 100	3.4	3.7	inactive
C=CCc1cccc(-c2cccc(CC=C)c2O)c1O	41	57	34.8	63	45.9	10.4	19.8	–
C=CCc1ccc(O)c(-c2cc(CC=C)ccc2O)c1 [MAGNOLOL]	60	77	69.3	> 100	38.6	99.5	50.6	–
C=CCc1cc(-c2ccc(O)c(CC=C)c2)ccc1O	45	56	19.4	–	> 100	23	83.2	–
C=CCc1ccc(O)c(-c2ccc(O)c(CC=C)c2)c1 [HONOKIOL]	60	85	3.3	–	16.1	10.9	22.5	–
C=CCc1cc(C(c2ccc(O)c(CC=C)c2)c2ccccn2)ccc1O	25	46	35	67.2	16.8	16.5	14.8	–
